In ChEMBL document CHEMBL1124118, “Design, synthesis, and antineoplastic activity of 2'-deoxy-2'-methylidenecytidine” (J Med Chem, 1988):
≈ marks a conversion by molar mass, not a printed value.

What was measured:
Format in all cases: functional, cell-based
[1] = system: MOLT-4; assay: In vitro inhibitory effect on growth of human T-cell acute lymphoblastic leukemic MOLT 4 cell lines.
Procedure, shortened: (§1)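 MTT growth-inhibition assay (Carmichael method). Tumor cells seeded at 1 × 10^4 per well and incubated with or without compound for 72 h. MTT then added and OD(550-660 nm) read. % inhibition = [1 − (OD sample / OD control)] × 100. IC50 (μg/mL) taken as the concentration giving 50% inhibition of cell growth.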

[2] = system: SW480; assay: In vitro inhibitory effect on growth of human colon adenocarcinoma cell lines (SW480).; procedure, shortened: as §1
[3] = system: L1210; assay: In vitro inhibitory effect on growth of mouse leukemic L1210 cell lines.; procedure, shortened: as §1
[4] = system: TE-2; assay: In vitro inhibitory effect on growth of human esophagus […] cell lines (TE2).; procedure, shortened: as §1
[5] = system: PC10; assay: In vitro inhibitory effect on growth of human lung squamous cell carcinom cell lines (PC10).; procedure, shortened: as §1
[6] = system: T-24; assay: In vitro inhibitory effect on growth of human bladder transitional-carcinoma cell lines (T24).; procedure, shortened: as §1
[7] = system: K562; assay: In vitro inhibitory effect on growth of human chronic myelogenous leukemic K562 cell lines.; procedure, shortened: as §1
[8] = system: CCRF-CEM; assay: In vitro inhibitory effect on growth of human T-cell acute lymphoblastoid leukemic CCRFCEM cell lines.; procedure, shortened: as §1
[9] = system: PC10; assay: In vitro inhibitory effect on growth of human lung squamous cell carcinoma cell lines (PC10).
Procedure, shortened: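 Cells seeded at 1 × 10^4/well and incubated with or without compound for 72 h. MTT was then added and OD(550-660 nm) was read. % inhibition = [1 − (OD of sample well / OD of control well)] × 100. IC50 (μg/mL) is the concentration giving 50% inhibition of cell growth.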

C=C1C(n2ccc(N)nc2=O)O[C@H](CO)[C@@H]1O (some centres undefined)
IC50 [1]: 0.025 µg/mL (≈ 0.105 µM)
IC50 [2]: 3.8 µg/mL (≈ 15.9 µM)
IC50 [3]: 0.11 µg/mL (≈ 0.46 µM)
IC50 [4]: 2.9 µg/mL (≈ 12.1 µM)
IC50 [5]: 60.5 µg/mL (≈ 253 µM)
IC50 [6]: 3.7 µg/mL (≈ 15.5 µM)
IC50 [7]: 1.2 µg/mL (≈ 5.02 µM)
IC50 [8]: 0.047 µg/mL (≈ 0.196 µM)

O=c1[nH]cc(F)c(=O)[nH]1 [FLUOROURACIL]
IC50 [9]: > 100 µg/mL
IC50 [1]: 3.8 µg/mL (≈ 29.2 µM)
IC50 [2]: 3.3 µg/mL (≈ 25.4 µM)
IC50 [3]: 0.32 µg/mL (≈ 2.46 µM)
IC50 [4]: 3.9 µg/mL (≈ 30 µM)
IC50 [6]: 6.1 µg/mL (≈ 46.9 µM)
IC50 [7]: 38 µg/mL (≈ 292 µM)
IC50 [8]: 40 µg/mL (≈ 308 µM)

Nc1ccn([C@@H]2O[C@H](CO)[C@@H](O)[C@@H]2O)c(=O)n1 [CYTARABINE]
IC50 [9]: > 100 µg/mL
IC50 [1]: 0.056 µg/mL (≈ 0.23 µM)
IC50 [2]: > 100 µg/mL
IC50 [3]: 0.097 µg/mL (≈ 0.399 µM)
IC50 [4]: > 100 µg/mL
IC50 [6]: > 100 µg/mL
IC50 [7]: 3.2 µg/mL (≈ 13.2 µM)
IC50 [8]: 0.065 µg/mL (≈ 0.267 µM)
